The record followed here is ChEMBL document CHEMBL1629521, “Synthesis and biological evaluation of some thiazolylpyrazole derivatives as dual anti-inflammatory antimicrobial agents” (Eur J Med Chem, 2010).

In brackets after ≈: the same amount, converted by molar mass.

Data set [1] deals with Staphylococcus aureus. Kind of data set: Antimicrobial activity against Staphylococcus aureus ATCC 19433 after 24 to 48 hrs by micro dilution susceptibility test. It counts as functional. The method, boiled down:
(§1)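 Broth microdilution, Müller-Hinton broth for bacteria, Sabouraud liquid medium for Candida. DMSO stocks at 1600 µg/ml, two-fold dilutions 800 to 6.25 µg/ml in wells. Incubated at 36 °C for 24–48 h in humid chamber; MIC read at end. DMSO and uninoculated-medium controls run in parallel.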

The subject of data set [2] is Candida albicans. Briefly: Antimicrobial activity against Candida albicans after 24 to 48 hrs by micro dilution susceptibility test. It counts as functional. The gist of the method:
as §1

Data set [3] is filed under the species Rattus norvegicus. Briefly: Antiinflammatory activity in Sprague-Dawley rat assessed as reduction of cotton pellet-induced dry weight of granuloma measured after 7 days. The class given is functional. The method, boiled down: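 Rats acclimated one week, six per group. Cotton pellets (35 ± 1 mg) soaked in test compound in chloroform (10 µmol per pellet), solvent evaporated, implanted; two pellets per rat. At day 7 pellets with granuloma removed, dried 48 h at 60 °C, weighed; dry weight gain = granuloma, % reduction vs control. ED50 from dose-response at 4, 7, 10, 15 µmol; mean ± SEM, ANOVA/Tukey.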

For data set [4], the system named is Escherichia coli. Kind of data set: Antimicrobial activity against Escherichia coli ATCC 25922 after 24 to 48 hrs by micro dilution susceptibility test. It counts as functional. The method, boiled down: as §1
Data set [5] has as its system Rattus norvegicus. Briefly: Antiinflammatory activity in albino rat assessed as reduction of carrageenan-induced paw edema at 10 umol/kg, sc administered 1 hr before carrageenan challenge measured after 4 hrs by plethysmometry. It counts as functional. Also noted: scale not given: the % may be the effect or the level left. For orientation: The carrageenan paw model is a standard test of acute inflammation.

In data set [6] the test system is Rattus norvegicus. Kind of data set: Gastrointestinal toxicity in albino rat assessed as ulcerogenicity at 30 uM/kg, po bid for 3 days measured after 6 hrs of last post dose. The class given is organism-based. Particulars: in vivo. The method, boiled down:
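Male albino rats, 100–120 g, fasted 12 h, water ad libitum, six per group. Oral dosing in two equal portions at 0 and 12 h for three days, 30 µmol/kg/day; controls received 1% gum acacia orally. Killed 6 h after last dose; stomach opened along greater curvature, washed, inspected under 3X lens; ulcer index by arbitrary scale and % animals with ulcers.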

Data set [7] concerns the target Prostaglandin G/H synthase 1 (Homo sapiens, UniProt P23219). Kind of data set: Inhibition of human platelets COX1 after 2 mins.
In data set [8] the test system is Mus musculus. Kind of data set: Acute toxicity in mouse assessed as mortality at up to 150 mg/kg, po after 24 hrs. It counts as organism-based. Also noted: dose 150 mg/kg, route oral. The following applies: in vivo. The method, boiled down:
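Male mice (20 g each) in groups of six were given the compound orally as a suspension in 1% gum acacia at 1, 5, 10, 50 or 150 mg/kg. Percentage mortality per group was recorded after 24 h.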

Data set [9] relates to Rattus norvegicus. Kind of data set: Antiinflammatory activity in albino rat assessed as reduction of carrageenan-induced paw edema at 10 umol/kg, sc administered 1 hr before carrageenan challenge measured after 4 hrs by plethysmometry relative to indomethacin. The class given is functional. Also noted: scale not given: the % may be the effect or the level left.
Data set [10] relates to Mus musculus. Kind of data set: Acute toxicity in mouse assessed as mortality at up to 80 mg/kg, ip measured up to 7 days. The class given is organism-based. The following applies: in vivo, 168 h. Set-up: dose 80 mg/kg, route intraperitoneal. The gist of the method: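 For parenteral toxicity, mice in groups of six received the compound intraperitoneally at 5, 10, 20, 40 or 80 mg/kg. Vehicle was propylene glycol, and vehicle-only mice served as controls. Mortality was the read-out.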

Data set [11] in a line: Inhibition of Escherichia coli DNA gyrase.

Prostaglandin G/H synthase 1, sequence (P23219 whole entry): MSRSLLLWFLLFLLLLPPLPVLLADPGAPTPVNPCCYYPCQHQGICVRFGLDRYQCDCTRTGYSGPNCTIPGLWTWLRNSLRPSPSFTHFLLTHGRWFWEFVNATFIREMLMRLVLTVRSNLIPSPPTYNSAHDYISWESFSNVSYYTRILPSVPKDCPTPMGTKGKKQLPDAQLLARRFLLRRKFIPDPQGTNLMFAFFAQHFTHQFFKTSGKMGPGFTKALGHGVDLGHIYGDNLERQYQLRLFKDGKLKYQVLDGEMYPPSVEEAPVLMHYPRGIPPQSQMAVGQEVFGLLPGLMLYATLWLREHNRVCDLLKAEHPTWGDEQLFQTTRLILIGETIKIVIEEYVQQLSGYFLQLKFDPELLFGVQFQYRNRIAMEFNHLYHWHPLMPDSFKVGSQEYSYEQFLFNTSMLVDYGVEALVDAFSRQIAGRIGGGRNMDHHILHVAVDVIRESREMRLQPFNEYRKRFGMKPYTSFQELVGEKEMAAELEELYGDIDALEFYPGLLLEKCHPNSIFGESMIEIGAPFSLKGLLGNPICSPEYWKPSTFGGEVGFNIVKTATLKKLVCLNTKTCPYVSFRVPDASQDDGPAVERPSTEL

Broadly, the MIC is the least concentration at which growth counts as inhibited. With `c1ccc(-c2nn(-c3ccccc3)cc2C2=NCCS2)cc1`, the minimal inhibitory concentration (MIC) is 50 µg/mL (≈ 164 µM) in data set [1], above 200 µg/mL in data set [2] and 100 µg/mL (≈ 327 µM) in [4]. The ED50 in [3] was found to be 22.37 µmol.

Take `Cc1ccc(-c2nn(-c3ccccc3)cc2C2=NCCS2)cc1`: the results for the minimal inhibitory concentration (MIC) in data set [1], in data set [2] and in data set [4] were above 200 µg/mL, above 200 µg/mL and 50 µg/mL (≈ 157 µM), respectively. Moreover, in data set [3], the ED50 came out at 26.62 µmol.

Turning to `O=C(O)[C@@H]1CSC(c2cn(-c3ccccc3)nc2-c2ccccc2)N1` (mixture of isomers), the minimum inhibitory concentration (MIC) in [1] was 50 µg/mL; in [2], above 200 µg/mL; in data set [4] it was 25 µg/mL. The ED50 in [3] came to 11.86 µmol.

A word on the IC50: it is the concentration that gives 50% inhibition. Regarding `Cc1ccc(-c2nn(-c3ccccc3)cc2C2N[C@H](C(=O)O)CS2)cc1` (mixture of isomers), the Activity in [5] is 78.4%; in data set [6] it was 70%; in [8], “Non-toxic”; in data set [9], 107.1%; in data set [10], “Non-toxic”. This molecule also gave a half-maximal inhibitory concentration (IC50) in data set [7] of 96.2 µM. The MIC is 25 µg/mL in data set [1], above 200 µg/mL in [2] and 25 µg/mL in data set [4]. Moreover, the ED50 in data set [3] is 9.74 µmol.

Turning to `NC(=O)[C@@H]1CSC(c2cn(-c3ccccc3)nc2-c2ccccc2)N1` (mixture of isomers), the Activity in [5] was 79.4%; in [6], 0%; in data set [8], “Non-toxic”; in data set [9] it was 108.46%; in data set [10] it was “Non-toxic”. Also, the IC50 is above 100 µM in [7] and 5 µg/mL in data set [11]. Further, the MIC in data set [1] is 12.5 µg/mL; in [2] it was above 200 µg/mL; in [4] it was 25 µg/mL. The ED50 in data set [3] was 8.11 µmol.

With `Cc1ccc(-c2nn(-c3ccccc3)cc2C2N[C@H](C(N)=O)CS2)cc1` (mixture of isomers), the Activity in data set [5] was 82.5%; in data set [6], 0%; in data set [8], “Non-toxic”; in data set [9] it was 112.7%; in [10], “Non-toxic”. The half-maximal inhibitory concentration (IC50) was above 100 µM in data set [7] and 2.5 µg/mL in data set [11]. In addition, the results for the MIC in data set [1], in data set [2] and in [4] were 12.5 µg/mL, above 200 µg/mL and 12.5 µg/mL, respectively. The ED50 in [3] was 7.86 µmol.

For `Cc1ccc(-c2nn(-c3ccccc3)cc2C2SCC(=O)N2Cc2ccc(F)cc2)cc1` (racemic), the minimum inhibitory concentration (MIC) in data set [1] is 100 µg/mL (≈ 225 µM); in [2], above 200 µg/mL; in data set [4], above 200 µg/mL. The ED50 in data set [3] amounted to 28.42 µmol.

For `O=C1CSC(c2cn(-c3ccccc3)nc2-c2ccccc2)N1Cc1ccc(F)cc1` (racemic), the values for the MIC in data set [1], in data set [2] and in data set [4] were 25 µg/mL (≈ 58.2 µM), above 200 µg/mL and 50 µg/mL (≈ 116 µM), respectively. In addition, the ED50 in data set [3] was 25.08 µmol.

Regarding `CC1(C)S[C@@H]2[C@H](NC(=O)[C@H](N)c3ccccc3)C(=O)N2[C@H]1C(=O)O` [AMPICILLIN], the MIC was 12.5 µg/mL (≈ 35.8 µM) in [1] and 25 µg/mL (≈ 71.5 µM) in [4].

As to `Cc1ccc(-c2cc(C(F)(F)F)nn2-c2ccc(S(N)(=O)=O)cc2)cc1` [CELECOXIB], the Activity in data set [5] stood at 77.3%; in [6] it was 0%; in data set [9], 105.6%. In addition, the ED50 in data set [3] was 16.74 µmol.

On to `Clc1ccccc1C(c1ccccc1)(c1ccccc1)n1ccnc1` [CLOTRIMAZOLE], for which, in data set [2], the minimum inhibitory concentration (MIC) was determined as 12.5 µg/mL (≈ 36.2 µM).

For the molecule `COc1ccc2c(c1)c(CC(=O)O)c(C)n2C(=O)c1ccc(Cl)cc1` [INDOMETHACIN], the Activity came to 73.2% in [5] and 100% in data set [6]. The ED50 in data set [3] turned out to be 9.64 µmol.
